From ChEMBL document CHEMBL3351368, “Biphenyl-4-carboxylic acid [2-(1H-indol-3-yl)-ethyl]-methylamide (CA224), a nonplanar analogue of fascaplysin, inhibits Cdk4 and tubulin polymerization: evaluation of in vitro and in vivo anticancer activity” (J Med Chem, 2014)
In brackets after ≈: the same amount, converted by molar mass. Activity calls are given as the source filed them. The rule behind the calls is not given here.

Key:
Tubulin (Homo sapiens) [1] = target: T1, Tubulin (Homo sapiens) (UniProt P68371+Q9H4B7+P0DPH7+P68366+Q13509+Q71U36+P04350+Q3ZCM7+P07437+P68363+Q9BQE3+Q6PEY2+Q13885+Q9BVA1+Q9BUF5); assay: Inhibition of tubulin (unknown origin) polymerization assessed as decrease in Vmax measured at 2.5 uM by spectrophotometry; type: protein-complex assay
Procedure, shortened: (§1)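 Purified tubulin polymerisation followed as absorbance increase over about 4000 s. Vmax (mOD/min) is taken as the read-out, with final polymer mass also noted. Compound is tested at 2.5, 5, 10 and 25 µM alongside untreated control, paclitaxel 10 µM (enhancer) and nocodazole 10 µM (inhibitor). Curves are the average of three independent experiments.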

[2] = Solubility in phosphate buffered saline; type: physicochemical
[3] = Cell cycle arrest in human WI38 cells assessed as accumulation of cells at G2/M phase by flow cytometry; type: functional, cell-based; settings: WI-38
[4] = target: Cyclin-dependent kinase 1/cyclin B1 (Homo sapiens, UniProt P06493); assay: Binding affinity to human CDK1/cyclinB1; type: protein-complex assay
[5] = target: Insulin-like growth factor 1 receptor (Homo sapiens) (UniProt P08069); assay: Inhibition of human IGF-1R assessed as enzyme activity at 10 uM
[6] = Solubility in simulated intestinal fluid; type: ADME
[7] = Clearance in BALB/c mouse at 1 mg/kg, iv; type: ADME, organism-based; parameters: dose 1 mg/kg, route intravenous; settings: in vivo
Procedure, shortened: (§2)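 BALB/c mice given a single dose of 1.0 mg/kg IV or 10 mg/kg orally; plasma concentration followed over time and pharmacokinetic parameters derived from the time-concentration profile.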

[8] = AUC (0 to t) in BALB/c mouse at 1 mg/kg, iv; type: ADME, organism-based; parameters: dose 1 mg/kg, route intravenous; settings: plasma; procedure, shortened: as §2
NCI-H1299 [9] = assay: Cell cycle arrest in human NCI-H1299 cells assessed as accumulation of cells at S phase at IC50 concentration after 24 hrs by flow cytometry (reference value: 21%); type: functional
A549 [10] = assay: Induction of p21 level in p53+, pRb+ human A549 cells at IC50 concentration after 24 hrs by Western blot analysis
MiaPaCa [11] = assay: Induction in Cdk1 level in p53His273 mutant, pRb+ human MiaPaCa cells at IC50 concentration after 48 hrs by Western blot analysis; type: functional
NCI-H460 = assay: Induction of apoptosis in p53+, pRb+ human NCI-H460 cells assessed as fragmented nuclei/distrupted cell membrane after 24 hrs by DAPI staining-based flow cytometry; type: functional
MiaPaCa [12] = assay: Induction in cyclin B1 level in p53His273 mutant, pRb+ human MiaPaCa cells at IC50 concentration after 48 hrs by Western blot analysis; type: functional
MiaPaCa [13] = assay: Effect on p53 level in p53His273 mutant, pRb+ human MiaPaCa cells at IC50 concentration after 48 hrs by Western blot analysis; type: functional
A549 [14] = assay: Reduction Cdk1 level in p53+, pRb+ human A549 cells at IC50 concentration after 24 hrs by Western blot analysis
[15] = target: Epidermal growth factor receptor (Homo sapiens) (UniProt P00533); assay: Inhibition of human EGFR assessed as enzyme activity at 10 uM
Homo sapiens = species on record: Homo sapiens; assay: Inhibition of human PKA assessed as enzyme activity at 10 uM
A549 [16] = assay: Cell cycle arrest in human A549 cells assessed as accumulation of cells at S phase at IC50 concentration after 24 hrs by flow cytometry (reference value: 29%); type: functional
NCI-H358 = assay: Cell cycle arrest in human NCI-H358 cells assessed as accumulation of cells at S phase at IC50 concentration after 18 hrs by flow cytometry in presence of […] uM hydroxyurea for 18 hrs (reference value: 12%); type: functional
[17] = AUC (0 to infinity) in BALB/c mouse at 10 mg/kg, po; type: ADME, organism-based; parameters: time infinity, dose 10 mg/kg, route oral; settings: plasma; procedure, shortened: as §2
[18] = Terminal half life in BALB/c mouse at 10 mg/kg, po; type: ADME, organism-based; parameters: dose 10 mg/kg, route oral; settings: in vivo, read-out: beta t1/2 (converted); procedure, shortened: as §2
[19] = Cell cycle arrest in mouse BNL-CL2 cells assessed as accumulation of cells at S phase at IC50 concentration after 48 hrs by flow cytometry (reference value: 15%); type: functional
Procedure, shortened: (§3)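 Normal (BNL CL2) and SV40 large T-antigen transformed (BNL SV A.8) mouse embryonic hepatic cells were treated at IC50 or IC70 concentration for 48 h. Analysis was by FACS, with apoptosis taken as % cells in the sub-G1 peak. Untreated cells served as control.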

NCI-H1299 [20] = assay: Cell cycle arrest in human NCI-H1299 cells assessed as accumulation of cells at G0/G1 phase at IC50 concentration after 24 hrs by flow cytometry (reference value: 56%); type: functional
[21] = Cmax in BALB/c mouse at 10 mg/kg, po; type: ADME, organism-based; parameters: dose 10 mg/kg, route oral; settings: in vivo; procedure, shortened: as §2
[22] = target: Mitogen-activated protein kinase 1 (Homo sapiens) (UniProt P28482); assay: Inhibition of human MAPK1 assessed as enzyme activity at 10 uM
[23] = Anticancer activity against p53 null, pRb+ human Calu1 cells assessed as reduction in colony formation efficiency at 3 uM after 24 hrs by visual count/crystal violet staining method; type: functional; settings: Calu-1, 24 h
Procedure, shortened: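 Long-term survival assay. A549 and Calu-1 cells treated with a range of concentrations, colonies counted, efficiency expressed as percent of colonies versus untreated cultures. Means and standard deviations of three independent experiments.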

A549 [24] = assay: Increase in p27 level in p53+, pRb+ human A549 cells at IC50 concentration after 24 hrs by Western blot analysis
[25] = Volume of distribution at steady state in BALB/c mouse at 1 mg/kg, iv; type: ADME, organism-based; parameters: dose 1 mg/kg, route intravenous; settings: in vivo, read-out: Vdss; procedure, shortened: as §2
[26] = Solubility in water; type: physicochemical
Tubulin (Homo sapiens) [27] = target: T1, Tubulin (Homo sapiens); assay: Inhibition of tubulin (unknown origin) polymerization assessed as decrease in Vmax measured at 25 uM by spectrophotometry; type: protein-complex assay; procedure, shortened: as §1
[28] = Cell cycle arrest in mouse BNL-CL2 cells assessed as accumulation of cells at G0/G1 phase at IC50 concentration after 48 hrs by flow cytometry (reference value: 57%); type: functional; procedure, shortened: as §3
[29] = Displacement of ethidium bromide from closed circular plasmid DNA (unknown origin) by fluorescence quenching assay
[30] = target: Platelet-derived growth factor receptor (Homo sapiens) (UniProt P09619+P16234); assay: Inhibition of human PDGFR assessed as enzyme activity at 10 uM; type: protein-complex assay
[31] = target: Glycogen synthase kinase-3 beta (Homo sapiens) (UniProt P49841); assay: Inhibition of human GSK3beta assessed as enzyme activity at 10 uM
Tubulin (Homo sapiens) [32] = target: T1, Tubulin (Homo sapiens); assay: Inhibition of tubulin polymerization in p53+, pRb+ human A549 cells assessed as paclitaxel-mediated polymerization treated followed by compound treatment measured after 30 mins by Western blot analysis; type: cell-based
CYP3A4 = CYP3A4 (Homo sapiens, UniProt P08684); assay: Inhibition of human recombinant CYP3A4 at 10 uM; type: ADME
[33] = Efflux ratio of permeability across basolateral to apical side over apical to basolateral side in human Caco2 cells; type: ADME, cell-based; settings: Caco-2

Mitogen-activated protein kinase 1 (Homo sapiens), sequence (P28482 whole entry, looked up): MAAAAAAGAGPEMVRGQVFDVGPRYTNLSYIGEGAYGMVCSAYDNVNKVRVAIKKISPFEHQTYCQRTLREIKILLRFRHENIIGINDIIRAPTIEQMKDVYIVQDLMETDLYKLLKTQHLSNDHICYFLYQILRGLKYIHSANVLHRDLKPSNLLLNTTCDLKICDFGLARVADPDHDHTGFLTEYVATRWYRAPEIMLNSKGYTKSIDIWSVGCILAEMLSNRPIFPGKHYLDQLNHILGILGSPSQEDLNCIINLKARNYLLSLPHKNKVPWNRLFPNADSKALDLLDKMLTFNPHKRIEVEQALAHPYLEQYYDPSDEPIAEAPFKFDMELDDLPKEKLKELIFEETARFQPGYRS
CYP3A4, sequence (P08684 whole entry): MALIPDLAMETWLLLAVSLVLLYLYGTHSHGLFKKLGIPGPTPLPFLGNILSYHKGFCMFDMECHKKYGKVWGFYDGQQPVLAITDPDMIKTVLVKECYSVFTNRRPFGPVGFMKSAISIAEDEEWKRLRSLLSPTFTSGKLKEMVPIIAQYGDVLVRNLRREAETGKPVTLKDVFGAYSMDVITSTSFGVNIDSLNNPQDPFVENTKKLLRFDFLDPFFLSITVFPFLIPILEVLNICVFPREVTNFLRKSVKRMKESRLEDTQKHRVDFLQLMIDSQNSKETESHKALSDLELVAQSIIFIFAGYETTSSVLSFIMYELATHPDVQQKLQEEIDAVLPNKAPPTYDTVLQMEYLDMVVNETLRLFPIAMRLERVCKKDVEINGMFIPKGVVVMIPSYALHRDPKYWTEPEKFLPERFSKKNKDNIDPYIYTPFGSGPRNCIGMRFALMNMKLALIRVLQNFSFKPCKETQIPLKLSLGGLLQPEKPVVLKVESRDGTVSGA
Glycogen synthase kinase-3 beta (Homo sapiens), sequence (P49841 whole entry, looked up): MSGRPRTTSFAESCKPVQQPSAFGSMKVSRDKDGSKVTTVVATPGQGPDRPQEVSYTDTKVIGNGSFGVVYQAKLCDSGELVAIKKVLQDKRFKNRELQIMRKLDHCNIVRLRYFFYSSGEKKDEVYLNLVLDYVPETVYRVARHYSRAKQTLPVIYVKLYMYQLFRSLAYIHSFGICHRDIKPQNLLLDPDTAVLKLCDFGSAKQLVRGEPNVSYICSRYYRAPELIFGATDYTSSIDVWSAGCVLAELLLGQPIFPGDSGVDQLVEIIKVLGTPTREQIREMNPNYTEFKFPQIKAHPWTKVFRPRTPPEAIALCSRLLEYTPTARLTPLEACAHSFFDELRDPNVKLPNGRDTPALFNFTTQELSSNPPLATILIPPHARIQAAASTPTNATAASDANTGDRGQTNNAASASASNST
Insulin-like growth factor 1 receptor (Homo sapiens), sequence (P08069 31-736 limits assumed): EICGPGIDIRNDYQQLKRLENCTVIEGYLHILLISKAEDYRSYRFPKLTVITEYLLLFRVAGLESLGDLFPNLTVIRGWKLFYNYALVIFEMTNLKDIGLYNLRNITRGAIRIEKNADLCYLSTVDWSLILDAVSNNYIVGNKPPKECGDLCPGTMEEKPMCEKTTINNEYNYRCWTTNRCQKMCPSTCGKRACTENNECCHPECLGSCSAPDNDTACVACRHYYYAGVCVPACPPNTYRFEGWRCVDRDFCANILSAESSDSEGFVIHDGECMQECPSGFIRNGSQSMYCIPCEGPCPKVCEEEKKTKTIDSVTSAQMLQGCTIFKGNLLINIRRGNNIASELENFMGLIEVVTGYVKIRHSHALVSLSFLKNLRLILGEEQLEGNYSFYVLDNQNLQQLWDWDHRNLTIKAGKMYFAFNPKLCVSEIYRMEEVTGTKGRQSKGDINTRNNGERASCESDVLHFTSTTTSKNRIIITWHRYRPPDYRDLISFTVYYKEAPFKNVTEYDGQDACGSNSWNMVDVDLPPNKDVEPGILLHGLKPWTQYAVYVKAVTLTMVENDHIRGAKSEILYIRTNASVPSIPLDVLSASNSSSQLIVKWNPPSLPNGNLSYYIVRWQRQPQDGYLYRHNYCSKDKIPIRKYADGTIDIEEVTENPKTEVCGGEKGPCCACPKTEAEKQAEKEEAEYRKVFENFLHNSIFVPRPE
Insulin-like growth factor 1 receptor (Homo sapiens), sequence (P08069 741-1367 limits assumed): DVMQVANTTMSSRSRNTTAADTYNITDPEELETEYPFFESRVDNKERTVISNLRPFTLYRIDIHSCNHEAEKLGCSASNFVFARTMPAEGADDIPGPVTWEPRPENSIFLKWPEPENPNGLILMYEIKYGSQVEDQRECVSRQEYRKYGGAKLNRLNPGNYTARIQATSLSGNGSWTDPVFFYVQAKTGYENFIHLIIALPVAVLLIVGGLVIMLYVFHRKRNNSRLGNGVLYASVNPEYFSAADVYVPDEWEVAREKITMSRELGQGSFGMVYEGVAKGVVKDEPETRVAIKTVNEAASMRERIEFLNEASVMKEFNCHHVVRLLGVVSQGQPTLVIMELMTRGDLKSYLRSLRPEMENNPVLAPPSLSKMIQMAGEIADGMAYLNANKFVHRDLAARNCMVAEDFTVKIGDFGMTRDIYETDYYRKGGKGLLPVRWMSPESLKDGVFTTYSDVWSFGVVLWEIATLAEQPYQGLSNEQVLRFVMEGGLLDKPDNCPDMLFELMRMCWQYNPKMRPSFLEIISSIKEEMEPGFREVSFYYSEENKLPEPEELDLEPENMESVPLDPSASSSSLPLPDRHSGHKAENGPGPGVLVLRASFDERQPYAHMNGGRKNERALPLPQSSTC
Epidermal growth factor receptor (Homo sapiens), sequence (P00533 whole entry): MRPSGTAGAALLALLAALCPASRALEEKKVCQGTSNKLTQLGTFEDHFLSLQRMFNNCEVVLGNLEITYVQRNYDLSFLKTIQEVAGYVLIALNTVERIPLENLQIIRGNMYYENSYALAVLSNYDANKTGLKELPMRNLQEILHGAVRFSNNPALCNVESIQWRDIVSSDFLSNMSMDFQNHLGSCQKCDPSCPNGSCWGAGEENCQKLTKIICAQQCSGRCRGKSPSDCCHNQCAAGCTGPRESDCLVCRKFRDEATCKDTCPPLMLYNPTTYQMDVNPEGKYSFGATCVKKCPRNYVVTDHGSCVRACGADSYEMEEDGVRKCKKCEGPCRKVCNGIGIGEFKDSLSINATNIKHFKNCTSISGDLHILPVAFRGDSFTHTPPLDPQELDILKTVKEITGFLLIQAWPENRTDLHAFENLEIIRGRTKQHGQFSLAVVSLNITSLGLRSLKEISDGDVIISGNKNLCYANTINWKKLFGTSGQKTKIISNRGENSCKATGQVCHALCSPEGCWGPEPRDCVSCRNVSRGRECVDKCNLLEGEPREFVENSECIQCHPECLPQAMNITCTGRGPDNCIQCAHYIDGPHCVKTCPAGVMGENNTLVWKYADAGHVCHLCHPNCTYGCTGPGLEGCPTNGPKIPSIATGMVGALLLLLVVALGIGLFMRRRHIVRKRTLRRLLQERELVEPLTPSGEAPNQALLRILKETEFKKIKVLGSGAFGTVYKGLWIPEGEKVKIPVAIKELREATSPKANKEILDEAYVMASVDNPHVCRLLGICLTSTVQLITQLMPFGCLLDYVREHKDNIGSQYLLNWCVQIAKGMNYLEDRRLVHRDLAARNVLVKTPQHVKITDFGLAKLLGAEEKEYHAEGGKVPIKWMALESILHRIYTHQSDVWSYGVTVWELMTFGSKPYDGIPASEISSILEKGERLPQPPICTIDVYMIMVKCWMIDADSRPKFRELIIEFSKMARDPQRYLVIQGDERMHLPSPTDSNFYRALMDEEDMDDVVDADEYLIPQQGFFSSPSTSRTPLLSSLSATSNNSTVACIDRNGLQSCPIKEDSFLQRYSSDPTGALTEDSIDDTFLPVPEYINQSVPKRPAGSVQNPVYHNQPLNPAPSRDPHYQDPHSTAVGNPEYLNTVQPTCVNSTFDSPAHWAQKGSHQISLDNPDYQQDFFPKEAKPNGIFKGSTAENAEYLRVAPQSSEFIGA
Cyclin-dependent kinase 1/cyclin B1, sequence (P06493 whole entry): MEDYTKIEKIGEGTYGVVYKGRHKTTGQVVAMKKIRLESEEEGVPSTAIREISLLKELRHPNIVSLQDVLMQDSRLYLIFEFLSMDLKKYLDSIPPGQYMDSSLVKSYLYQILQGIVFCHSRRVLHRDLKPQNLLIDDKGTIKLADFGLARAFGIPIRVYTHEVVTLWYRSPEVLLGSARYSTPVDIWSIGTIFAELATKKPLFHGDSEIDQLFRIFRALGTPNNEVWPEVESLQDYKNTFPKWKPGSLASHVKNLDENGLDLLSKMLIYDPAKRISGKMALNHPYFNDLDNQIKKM
Cyclin-dependent kinase 1/cyclin B1, sequence (P14635 whole entry, further chain): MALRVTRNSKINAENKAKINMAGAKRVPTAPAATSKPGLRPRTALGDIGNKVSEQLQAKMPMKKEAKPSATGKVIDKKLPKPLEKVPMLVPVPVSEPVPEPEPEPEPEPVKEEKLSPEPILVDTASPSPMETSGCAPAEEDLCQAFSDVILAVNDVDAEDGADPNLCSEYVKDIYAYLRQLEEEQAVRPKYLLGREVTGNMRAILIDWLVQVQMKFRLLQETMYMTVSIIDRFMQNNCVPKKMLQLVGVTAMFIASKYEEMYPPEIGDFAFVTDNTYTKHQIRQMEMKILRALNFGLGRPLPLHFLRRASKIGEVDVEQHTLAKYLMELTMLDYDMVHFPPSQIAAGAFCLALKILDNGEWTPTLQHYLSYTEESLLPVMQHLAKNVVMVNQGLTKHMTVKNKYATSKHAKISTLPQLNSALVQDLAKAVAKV

With `CN(CCc1c[nH]c2ccccc12)C(=O)c1ccc(-c2ccccc2)cc1` the Activity (milli optical density/minute) (Tubulin (Homo sapiens) [1]) was 6.2, the solubility [2] was 125 µg/mL (≈ 353 µM) and the Activity [3] was “Active”. The IC50 [4] was > 500 µM, the inhibition [5] was “inactive” and the solubility [6] was 5 µg/mL (≈ 14.1 µM). The clearance [7] was 88.3 mL/min/kg, the AUC(0-t) [8] was 187 ng·h/mL and the Activity (NCI-H1299 [9]) was 10%. For the same compound, the Activity (A549 [10]) was “Active”, the Activity (MiaPaCa [11]) was “Active” and the Activity (NCI-H460) was “Dose-dependent effect”. The Activity (MiaPaCa [12]) was “Active”, the Activity (MiaPaCa [13]) was “inactive” and the inhibition (A549 [14]) was “Active”. The inhibition [15] was “inactive”, the inhibition (Homo sapiens) was “inactive” and the Activity (A549 [16]) was 4%. For the same compound, the Activity (NCI-H358) was 10%, the AUC(0-inf) [17] was 182 ng·h/mL and the half-life [18] was 1.16 h. For the same compound, the Activity [19] was 9%, the Activity (NCI-H1299 [20]) was 22% and the Cmax [21] was 190 ng/mL. The inhibition [22] was “inactive”, the inhibition at 3 µM [23] was 50% and the Activity (A549 [24]) was “Active”. For the same compound, the Vd [25] was 1.76 L/kg, the solubility [26] was 80 µg/mL (≈ 226 µM) and the Activity (milli optical density/minute) (Tubulin (Homo sapiens) [27]) was 0.4. For the same compound, the Activity [28] was 34%, the inhibition [29] was “inactive” and the inhibition [30] was “inactive”. The inhibition [31] was “inactive”, the inhibition (Tubulin (Homo sapiens) [32]) was “Dose-dependent effect” and the inhibition at 10 µM (CYP3A4) was 50%. The efflux ratio [33] was 1.1.
